Data reported in PubChem BioAssay AID449754 (Broad Institute, 2010).
Inconclusive results are not listed. Active and inactive are the calls of the source.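 The calls were made as follows: active = compounds whose fitted caspase activation AC50 is no more than tenfold above the top tested dose; inconclusive = flat fit with 30 to 70% activity, or a failed fit; inactive = the rest.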

Test system: MEF Bax/Bak KO A1-BIM, caspase-Glo luminescence, 3 h
Test: caspase signal in Bax-Bak null A1-BIM cells – cell-based, Bax-Bak knockout MEF, A1-2A-BIM, luminescence, counter-screen for A1 inhibitor project, dose response (AID 449754);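 also: counterscreen where caspase activation signals off-target toxicity not A1 inhibition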
In short: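 Material: Bax/Bak-knockout mouse embryonic fibroblasts expressing A1-2A-BIM | Quantity: 2500 cells per well, seeded one day before compound | Buffer or medium: RPMI-1640, 10% FBS | Incubation: 3 h compound at 37 °C, 1 h detection at RT | Signal: CaspaseGlo luminescence, reagent diluted 1:1 in 50 mM HEPES | Evaluation: Caspase activity from luminescent signal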

Row | Structure (SMILES) | AC50
1 | CCOC(=O)/C=c1\s/c(=C\c2ccc(C(=O)OC)cc2)c(=O)n1CC(=O)Nc1ccccc1 | > 35 µM (inactive)
2 | COc1ccccc1-c1cn[nH]c1-c1ccc(OCc2ccccc2)cc1O | > 35 µM (inactive)
3 | CCOc1cc(/C=N/Nc2cc(C)nc(-n3nc(C)cc3C)n2)ccc1O | > 35 µM (inactive)
4 | CC1CCN(Cc2c(C(=O)N/N=C/c3ccc(C(C)(C)C)cc3)nnn2-c2nonc2N)CC1 | > 35 µM (inactive)
5 | COc1ccc(NC(=O)C(=O)N/N=C\c2ccc(CNC(=O)C(=O)Nc3ccc(C)c(C)c3)o2)c(OC)c1 | 32 µM
6 | Cc1ccc(Sc2c([N+](=O)[O-])c(=O)n(C)c3ccccc23)cc1 | > 35 µM (inactive)
7 | COc1cc2ncnc(NCc3ccc(F)cc3)c2cc1OC | > 35 µM (inactive)
8 | CCCCNC(=S)N/N=C/c1ccc(OCC(=O)Nc2c(C)cc(C)cc2C)c(OC)c1 | > 35 µM (inactive)
9 | Cc1c(CCOC(=O)c2ccc(N3CCOCC3)c([N+](=O)[O-])c2)sc[n+]1CC#N | > 35 µM (inactive)
10 | COc1ccc(NC(=O)CSc2nc3ccc(Nc4nc(N5CCOCC5)nc(N5CCOCC5)n4)cc3s2)cc1 | > 35 µM (inactive)
11 | O=C(CCl)N=c1sccn1Cc1ccccc1Cl | > 35 µM (inactive)
12 | COc1ccc2c(-c3cc4ccc(OCc5ccc(F)cc5)cc4oc3=O)cc(=O)oc2c1 | 36.6 µM
13 | COc1cc(NC(=O)c2ccc(Cl)cc2Cl)ccc1-c1cc2ccccc2oc1=O | > 35 µM (inactive)
14 | O=C(N/C=N/OCc1ccc(Cl)cc1Cl)NOCc1ncc(C(F)(F)F)cc1Cl | > 35 µM (inactive)
15 | CC(=O)OC(C)(C)/C=C/C(=O)C(C)(O)C1[C@H](O)C[C@@]2(C)C3CC=C4C(CC[C@@H](O)C4(C)C)[C@]3(CO)C(=O)C[C@]12C (stereo partly specified) | > 35 µM (inactive)
16 | Cc1cccc(CS(=O)(=O)c2ncc(Cl)c(C(=O)Nc3nnc(C(C)C)s3)n2)c1 | > 35 µM (inactive)
17 | Cc1ccc(CS(=O)(=O)c2ncc(Cl)c(C(=O)Nc3nnc(C(C)C)s3)n2)cc1 | > 35 µM (inactive)
18 | CCOc1ccc(OCC(=O)N(CCC2=CCCCC2)c2c(N)n(Cc3ccccc3)c(=O)[nH]c2=O)cc1 | 18.8 µM
19 | CC(C)CC(NC(=O)c1ccc(Cl)cc1)C(=O)OCC(=O)c1ccc2c(c1)NC(=O)CO2 (stereo unspecified) | 6.3 µM
20 | Cc1c(C=O)c(C=O)c(C)n1Cc1ccccc1 | > 35 µM (inactive)
21 | O=C1/C(=C\c2c(NCCOCCO)nc3ccccn3c2=O)SC(=S)N1Cc1ccco1 | > 35 µM (inactive)
22 | COc1ccc(C2CC(c3c(O)cc(C)oc3=O)=NCCS2)c(OC)c1 (stereo unspecified) | > 35 µM (inactive)

Row | Structure (SMILES) | AC50
23 | Cc1ccc(NC(=O)c2cc(N3C(=O)C=CC3=O)ccc2N2CCOCC2)cc1Cl | > 35 µM (inactive)
24 | COc1ccc(-c2c(C#N)c(N)nc(Sc3ccc(Cl)cc3)c2C#N)cc1 | > 35 µM (inactive)
25 | Cc1ccc2c(c1)C(=O)C(=O)N2Cc1ccc(Br)cc1 | > 35 µM (inactive)
26 | CCOc1cccc(C(=O)Nc2cccc(-c3nnc(-c4ccc(C)cc4)o3)c2)c1 | 35.7 µM
27 | CN(C)C/C=C(\c1ccc(Br)cc1)c1cccnc1 | > 35 µM (inactive)
28 | CCc1nnc(NC(=O)CSc2nc(-c3ccccc3)cc(-c3ccc(F)cc3)c2C#N)s1 | 35.8 µM
29 | CCc1ccccc1NC(=O)C(CC)Sc1nc2cc3c(cc2c(=O)n1Cc1ccco1)OCO3 (stereo unspecified) | > 35 µM (inactive)
30 | CCN(C(=O)CCN1C(=O)c2ccccc2S1(=O)=O)c1ccccc1 | > 35 µM (inactive)
31 | CCOc1cc(C(=O)CSc2nnc(CNc3ccc(Cl)cc3)o2)ccc1NC(=O)CC | 17.6 µM
32 | CCC(Sc1nc2cc3c(cc2c(=O)n1Cc1ccco1)OCO3)C(=O)Nc1cccc(OC)c1 (stereo unspecified) | > 35 µM (inactive)
33 | O=S1(=O)CCOC[C@H](CC2CCCCC2)N1Cc1cccc(Cl)c1 | > 35 µM (inactive)
34 | CCOCCCNC(=O)c1ccc2c(c1)N=C(CC)c1cc(Br)ccc1S2 | > 35 µM (inactive)
35 | Cc1cc(NC(=O)/C(C#N)=C/c2ccc(-c3ccc(SC(F)F)cc3)o2)n(-c2ccccc2)n1 | > 35 µM (inactive)
36 | NC(=S)c1cn(C2OC(CO)C(O)C2O)c2ncnc(N)c12 (stereo unspecified) | > 35 µM (inactive)
37 | O=C(c1ccc(COc2ccc3ccccc3c2)o1)N1N=C(C(F)F)CC1(O)C(F)F (stereo unspecified) | > 35 µM (inactive)
38 | COc1ccc(-c2oc(=O)c3cc(OC)c(OC)cc3c2/C=C/c2cccc([N+](=O)[O-])c2)cc1 | > 35 µM (inactive)
39 | COc1cc(/C=C(/C#N)C(=O)Nc2ccc(Cl)cc2)ccc1Oc1nc(Cl)ncc1F | > 35 µM (inactive)
40 | CC1CCc2c(sc3nc(C(C)(C)C)nc(N4CCN(C(=O)CCl)CC4)c23)C1 (stereo unspecified) | 12.3 µM
41 | Cc1cccc(C)c1NC(=O)C(Cl)C(=O)c1ccccc1 (stereo unspecified) | > 35 µM (inactive)
42 | CCc1cc2c(=O)c(-c3cnn(-c4ccccc4)c3)c(C)oc2cc1OCC(=O)Nc1cccc(C)c1 | > 35 µM (inactive)
43 | C=C1CCc2c([nH]c3ccc(OCC(C)C)cc23)C1=O | 16.6 µM
44 | CCOc1ccc(N2C(=O)/C(=C\c3ccc(O)c(OC)c3)S(=O)(=O)C2c2cccc([N+](=O)[O-])c2)cc1 (stereo unspecified) | > 35 µM (inactive)

Row | Structure (SMILES) | AC50
45 | COc1ccc(-c2ccc3c(c2)S(=O)(=O)c2cccc(C(=O)NCCOc4ccccc4)c2C3=O)cc1OC | > 35 µM (inactive)
46 | COc1ccc(C(=O)/C=C/C(=O)N(CC(=O)NC2CCCCC2)Cc2cccs2)c(O)c1 | > 35 µM (inactive)
47 | COc1ccc(OC)c(NC(=O)c2cc(-c3cc(C)ccc3O)n[nH]2)c1 | > 35 µM (inactive)
48 | Cc1ccc(C#N)c(SCC(=O)Nc2nccs2)n1 | > 35 µM (inactive)
49 | CC(C)(C)C1CCc2onc(C(=O)Nc3cccc(O)c3)c2C1 (stereo unspecified) | > 35 µM (inactive)
50 | COc1cc(NC(=O)c2ccccc2)c(OC)cc1NC(=O)Cc1ccc(Br)cc1 | > 35 µM (inactive)
51 | O=C(NCc1ccccc1Br)c1cccc2c1C(=O)c1ccc(-c3ccc(OC(F)(F)F)cc3)cc1S2(=O)=O | > 35 µM (inactive)
52 | COc1ccc(OC[C@@H](O)CNC(=O)c2cccc3c2C(=O)c2ccc(-c4ccc(F)cc4OCc4ccccc4)cc2S3(=O)=O)cc1 | > 35 µM (inactive)
53 | N#C/C(=C\c1ccc(OCc2ccccc2)cc1)C(=O)Nc1nc2c(s1)CCN(Cc1ccccc1)C2 | > 35 µM (inactive)
54 | COc1cc2c(-c3ccccc3)c(C)oc2cc1/C=N/NC(N)=S | > 35 µM (inactive)
55 | Cc1ccc(-c2nc(NC(=O)c3nn(C)cc3[N+](=O)[O-])sc2C)cc1C | 16.2 µM
56 | COc1ccc2c(c1)[nH]c1c(=O)n(/N=C/C3C(C)C=C(C)CC3C)c(=O)[nH]c12 (stereo unspecified) | > 35 µM (inactive)
57 | Cc1cc(C)cc(NC(=O)/C(C#N)=C/c2cn(CC(=O)NCc3ccco3)c3ccccc23)c1 | 6.71 µM
58 | Cc1[nH]nc2nc(SCC(=O)NCCC3=CCCCC3)n(-c3ccc(Br)cc3)c(=N)c12 | 18.6 µM
59 | O=C(Nc1ccc([N+](=O)[O-])cc1)C(Cc1ccccc1)N1C(=O)c2cccc3cccc(c23)C1=O (stereo unspecified) | > 35 µM (inactive)
60 | O=[N+]([O-])/C=C/c1cn(Cc2ccc(Cl)cc2)c2ccccc12 | 20.7 µM
61 | COc1ccc(C[C@H]2NC[C@H](O)[C@H]2OC(C)=O)cc1 | > 35 µM (inactive)
62 | c1ccc(-c2sc3ccccc3c2-c2ccc(OCCN3CCCC3)cc2)cc1 | 33 µM
63 | COc1ccc(-c2nc(NC(=O)c3n[nH]c(=O)c4ccccc34)sc2C)cc1 | > 35 µM (inactive)
64 | Cc1ccc(NC(=O)c2ccc(N/N=C/c3cccc(O)c3)c([N+](=O)[O-])c2)cc1 | 27.3 µM
65 | Cc1ccc(N(Cc2cc(=O)[nH]c3ccccc23)C(=O)CCl)cc1 | > 35 µM (inactive)
66 | CC1=CC(=O)C(C(C)C)=C/C1=N/OS(=O)(=O)c1ccccc1 | 7.41 µM

Row | Structure (SMILES) | AC50
67 | Cc1cccc(NC(=O)CSc2nc(C)c(CC(=O)c3ccc(Br)cc3)c(C)c2C#N)c1C | > 35 µM (inactive)
68 | O=C1C2C3C=CC(CO)(O3)C2C(=O)N1c1ccc(-c2ccccc2)cc1 (stereo unspecified) | > 35 µM (inactive)
69 | COc1ccc(NC(=O)c2cccc3c2C(=O)c2ccc(-c4ccc(F)cc4OCc4ccccc4)cc2S3(=O)=O)cc1 | > 35 µM (inactive)
70 | C#CC(=O)N(c1cc(OC)ccc1OC)C(C(=O)NC1CCCC1)c1cccs1 (stereo unspecified) | > 35 µM (inactive)
71 | COc1ccc(S(=O)(=O)N2CC(O)CC2C(=O)OCC(=O)Nc2ccc(Cl)cn2)cc1 (stereo unspecified) | > 35 µM (inactive)
72 | Cc1ccc(C)c(NC(=S)NC(NC(=O)Cc2cccc3ccccc23)C(Cl)(Cl)Cl)c1 (stereo unspecified) | 24.1 µM
73 | COc1cc(NC(=O)c2ccccc2F)ccc1NC(=O)c1cc2ccccc2o1 | > 35 µM (inactive)
74 | O=C(/C=C/c1ccc(F)cc1)NC(=S)Nc1ccccc1C(=O)NC1CCCCC1 | > 35 µM (inactive)
75 | COc1ccc(-c2ccc3c(c2)S(=O)(=O)c2cccc(C(=O)NC[C@@H]4CCCO4)c2C3=O)cc1OC | > 35 µM (inactive)
76 | CCc1nnc(NC(=O)c2nc(S(=O)(=O)Cc3ccccc3)ncc2Cl)s1 | > 35 µM (inactive)
77 | COc1ccc(OC)c2sc(N(CCCN(C)C)C(=O)c3ccc(S(=O)(=O)N4CCc5ccccc5C4)cc3)nc12 | > 35 µM (inactive)
78 | CCCc1ccc(OCc2ccc(C(=O)N/N=C/c3cccc([N+](=O)[O-])c3)o2)c(OC)c1 | 26.3 µM
79 | Cc1ccc(-c2nc(NC(=O)c3nn(C)cc3[N+](=O)[O-])sc2C)cc1 | 6.29 µM
80 | CCn1c(Cl)c(C=O)s/c1=N\S(=O)(=O)c1ccccc1 | > 35 µM (inactive)
81 | CC(=O)Nc1ncnc2c1c(-c1ccc(Cl)cc1)nn2C(C)(C)C | > 35 µM (inactive)
82 | CCOC(=O)c1sc(NC(=O)CSc2nc(C)cc(C)c2C#N)c(C#N)c1C | > 35 µM (inactive)
83 | CCOC(=O)CSC1=N/C(=C/c2ccc(-n3cncn3)cc2)C(=O)N1C(C)=O | > 35 µM (inactive)
84 | C=CC(=O)Nc1ccc(CN2C(=O)N(c3c(Cl)c(OC)cc(OC)c3Cl)Cc3cnc(NCCCCN(CC)CC)nc32)cc1 | > 35 µM (inactive)
85 | COC(=O)[C@@]1(C)CC[C@]2(C)CC[C@@]3(C)C(=CC(=O)C4[C@@]5(C)CC[C@H](O)C(C)(C)[C@@H]5CC[C@]43C)[C@H]2C1 (stereo partly specified) | > 35 µM (inactive)
86 | COC(=O)CSc1nc(N)c2c3c(sc2n1)C(c1ccccc1)SC(c1ccccc1)C3 (stereo unspecified) | > 35 µM (inactive)
